# Assay results collected from several papers.
# Lines come from different studies, so protocols differ.
# Read-out: cell growth or viability
Compound,cell line,test,setting,quantity,value
C=CC(=O)N1CCC[C@@H](n2nc(-c3ccc(Oc4ccccc4)cc3)c3c(N)ncnc32)C1,MINO,ATP luminescence,72 h,GI50,6.31 µM
Cc1cc(=O)oc2ccc(-c3cc(-c4ccc(Br)cc4)nc(N)n3)c(O)c12,KB,MTT,"2 µg/mL, 72 h",inhibition,0%
COC(=O)COc1ccc(NC(=O)C2(c3ccc(Cl)cc3)CC2)cc1Br,U-937,ATP luminescence,72 h,GI50,1.6 µM
Cc1ccc(-c2cc(-c3ccc4oc(=O)cc(C)c4c3O)nc(N)n2)cc1,KB,MTT,"8 µg/mL, 72 h",inhibition,0%
CC(C)C[C@H](NC(=O)[C@H](Cc1ccccc1)NC(=O)c1cnccn1)B(O)O,SNU1,ATP luminescence,,IC50,0.014 µM
COc1cc(-c2ccc(-c3ccc(C(=N)N)nc3)s2)cc(OC)c1OC,IGROV-1,SRB,,GI50,2.63 µM
CCn1c(-c2nonc2N)nc2c(C#CC(C)(C)O)ncc(OC[C@H]3CCCNC3)c21,UACC-903,resazurin,72 h,EC50,83 µM
COc1ccc(-c2cc(-c3ccc4oc(=O)cc(C)c4c3O)nc(N)n2)cc1,KB,MTT,"128 µg/mL, 72 h",inhibition,28%
COC(=O)COc1ccc(NC(=O)C2(c3ccc(F)cc3)CC2)cc1,U-937,ATP luminescence,72 h,GI50,5.9 µM
C=CC(=O)N1CCN(c2nc(=O)n(-c3c(C)ccnc3C(C)C)c3nc(-c4c(O)cccc4F)c(F)cc23)[C@@H](C)C1,LS-513,,5 days,EC50,> 10 µM
COC(=O)COc1cccc(NC(=O)C2(c3cccc(C)c3)CC2)c1,U-937,ATP luminescence,72 h,GI50,> 200 µM
Cc1cc(=O)oc2ccc(-c3cc(-c4cccc(Cl)c4)nc(N)n3)c(O)c12,KB,MTT,"2 µg/mL, 72 h",inhibition,0%
COC(=O)COc1ccc(NC(=O)C2(c3cccc(C)c3)CC2)c(C)c1,U-937,ATP luminescence,72 h,GI50,6.8 µM
C=CC(=O)N1CCC[C@@H](n2nc(-c3ccc(Oc4ccccc4)cc3)c3c(N)ncnc32)C1,U-937,ATP luminescence,72 h,GI50,6.4 µM
